# Measurements pooled from the literature.
# Lines come from different studies, so protocols differ.
# Effect on: cell growth or viability
Compound,cell line,method,tested at,time,quantity,result
O=C(NCc1cn(Cc2ccc(Br)cc2)nn1)Nc1ccc(Cl)cc1,PC-9,CCK-8,20 µM,72 h,viability,111%
COc1ccc(NC(=O)Nc2cccc(-c3cn(Cc4ccc(Cl)cc4)nn3)c2)cc1,PC-9,CCK-8,20 µM,72 h,viability,147%
O=C(Nc1cccc(F)c1)Nc1nc2cc(-c3ccc4ncn(CCN5CCOCC5)c(=O)c4c3)ccc2s1,PC-9,MTT,,72 h,IC50,> 20 µM
COc1ccc(NC(=O)Nc2cccc(-c3cn(Cc4cccc(Cl)c4)nn3)c2)cc1,PC-9,CCK-8,20 µM,72 h,viability,143%
O=C(Nc1ccc(Cl)cc1)Nc1nc2cc(-c3ccc4ncn(Cc5ccccc5)c(=O)c4c3)ccc2s1,PC-9,MTT,,72 h,IC50,> 20 µM
O=C(NCc1cn(Cc2cccc(Cl)c2)nn1)Nc1ccc(Cl)cc1,PC-9,CCK-8,20 µM,72 h,viability,90.9%
O=C(Nc1ccc(Cl)cc1)Nc1cccc(-c2cn(Cc3cccc(Br)c3)nn2)c1,PC-9,CCK-8,20 µM,72 h,viability,101%
Cc1nc(Nc2ncc(C(=O)Nc3c(C)cccc3Cl)s2)cc(N2CC[C@H](O)C2)n1,WSUDLCL2,ATP luminescence,10 µM,72 h,inhibition,13%
NCCC(=O)Nc1ccc(/N=c2\cc(-c3ccc4c(c3)OCO4)oc3ccccc23)cc1,HCT-116,CCK-8,1 µM,,inhibition,12.2%
O=C(Nc1cccc(-c2cn(Cc3ccc(Cl)cc3)nn2)c1)Nc1ccccc1Br,PC-9,CCK-8,20 µM,72 h,viability,130%
COc1ccc2oc(-c3ccc4nc(N)oc4c3)c/c(=N\c3ccccc3NC(=O)CCN)c2c1,HCT-116,CCK-8,1 µM,,inhibition,45.5%
CCCCCCCCCCCCCCCCCCOc1ccccc1CC(=O)OCC[N+](C)(C)C,EKVX,SRB,10 µM,,inhibition,53.1%
COc1ccc(NC(=O)Nc2ccc(-c3cn(Cc4cccc(Cl)c4)nn3)cc2)cc1,PC-9,CCK-8,20 µM,72 h,viability,98.2%
O=C(Nc1cccc(C(F)(F)F)c1)Nc1nc2cc(-c3ccc4ncn(CCN5CCOCC5)c(=O)c4c3)ccc2s1,PC-9,MTT,,72 h,IC50,> 20 µM
NCCCCC(=O)Nc1ccccc1/N=c1\cc(-c2ccc3c(c2)OCO3)oc2ccccc12,HCT-116,CCK-8,1 µM,,inhibition,3.02%
COc1ccc(NC(=O)Nc2cccc(-c3cn(Cc4ccc(Br)cc4)nn3)c2)cc1,PC-9,CCK-8,20 µM,72 h,viability,141%
CCCCCCCCCCCCCCCCCCOc1ccccc1CC(=O)OCC[N+]1(C)CCCCC1,EKVX,SRB,10 µM,,inhibition,36.9%
O=C(Nc1ccc(Cl)cc1)Nc1ccc(-c2cn(Cc3cccc(Cl)c3)nn2)cc1,PC-9,CCK-8,20 µM,72 h,viability,72.1%
NCC(=O)Nc1ccccc1/N=c1\cc(-c2ccc3c(c2)OCO3)oc2ccccc12,HCT-116,CCK-8,1 µM,,inhibition,4.94%
O=C(NCc1cn(Cc2ccc(Cl)cc2)nn1)Nc1ccc(Cl)cc1,PC-9,CCK-8,50 µM,72 h,viability,81.7%
COc1ccc(NC(=O)NCc2cn(Cc3ccc(Br)cc3)nn2)cc1,PC-9,CCK-8,50 µM,72 h,viability,143%
CNCCC(=O)Nc1ccccc1/N=c1\cc(-c2ccc3nc(N)oc3c2)oc2ccccc12,HCT-116,CCK-8,1 µM,,inhibition,76.8%
C[C@H](Nc1ccc2c(c1)OCCn1cc(N3C(=O)OC[C@H]3C(F)F)nc1-2)C(N)=O,KYSE-510,ATP luminescence,,5 days,EC50,0.0878 µM
NCC(=O)Nc1ccccc1/N=c1\cc(-c2ccc3c(c2)OCCO3)oc2ccccc12,HCT-116,CCK-8,1 µM,,inhibition,16.4%
O=C(Nc1ccc(-c2cn(Cc3ccc(Cl)cc3)nn2)cc1)Nc1ccccc1Br,PC-9,CCK-8,20 µM,72 h,viability,98.3%
CCCCCCCCCCCCCCCCCCOc1cccc(CC(=O)OCCC[N+](C)(C)C)c1,EKVX,SRB,10 µM,,inhibition,4.64%
O=C(NN=Cc1ccc(O)cc1)c1nc2ccccc2s1,HCT-116,MTT,100 µM,48 h,cell death,50%
NCCCC(=O)Nc1ccccc1/N=c1\cc(-c2ccc3c(c2)OCO3)oc2ccccc12,HCT-116,CCK-8,1 µM,,inhibition,6.97%
O=C(NCCc1ccccc1)Nc1nc2cc(-c3ccc4ncn(CCN5CCOCC5)c(=O)c4c3)ccc2s1,PC-9,MTT,,72 h,IC50,8.14 µM
NCCC(=O)Nc1ccccc1/N=c1\cc(-c2ccc3c(c2)OCCO3)oc2cc(F)ccc12,HCT-116,CCK-8,1 µM,,inhibition,11.5%
CCCCCCCCCCCCCCCCCCOc1ccccc1CC(=O)OCCC[N+](C)(C)C,EKVX,SRB,10 µM,,inhibition,21%
